Measurements: ChEMBL document CHEMBL1128711, “Calcium entry blockers and activators: conformational and structural determinants of dihydropyrimidine calcium channel modulators” (J Med Chem, 1995)
pEC50, pIC50: −log10 of the molar value.

Legend:
Oryctolagus cuniculus [1] = species on record: Oryctolagus cuniculus; assay: In vitro inhibition of potassium-induced contractions in rabbit aorta strips.; type: functional, organism-based
Method in brief: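 Rabbit aortic strips contracted with 110 mM KCl (equimolar replacement of NaCl), then exposed to cumulative concentrations of test compound.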

Oryctolagus cuniculus [2] = species on record: Oryctolagus cuniculus; assay: In vitro contraction of rabbit aorta strips.; type: functional, organism-based
Method in brief: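 Rabbit aortic strips first contracted with 110 mM KCl to check viability and set maximal force. After washout and full relaxation, strips were equilibrated in 10 mM KCl, then given cumulative concentrations of test compound. EC50 is the concentration giving 50% of the prior 110 mM KCl maximal force.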

Row | pIC50 (Oryctolagus cuniculus [1]) | pEC50 (Oryctolagus cuniculus [2]) | pIC50 (Oryctolagus cuniculus [1]; Oryctolagus cuniculus, Aorta) | pEC50 (Oryctolagus cuniculus [2]; Oryctolagus cuniculus, Aorta) | Structure (SMILES)
1 | 7.00 | < 4.52 |  |  | CSC1=NC2/C(=C(/O)OCCCCCSc3ccccc32)C(C)=N1 (stereo in doubt; 15b-A)
2 |  |  | 5.64 | < 4.52 | COC(=O)C1=C(C)N=C(SC)N[C@@H]1c1ccccc1SC
3 |  |  | 4.70 | < 4.52 | COC(=O)C1=C(C)N=C(SC)NC1c1cc([N+](=O)[O-])ccc1SC (stereo not given)
4 |  |  | 4.77 | 7.34 | CO/C(O)=C1\C(C)=NC(C)=C([N+](=O)[O-])[C@H]1c1ccccc1C(F)(F)F
5 |  |  | 4.69 | < 4.52 | COC(=O)C1=C(C)N=C(SC)NC1c1ccccc1SC (stereo not given)
6 |  |  | 5.60 | < 4.52 | COC(=O)C1=C(C)N=C(SC)NC1c1cccc([N+](=O)[O-])c1 (stereo not given)
7 |  |  | < 4.52 | < 4.52 | CSC1=NC(c2ccccc2SC)C2=C(O)OCC2=N1 (stereo not given)
8 | 5.41 | 6.09 |  |  | CSC1=NC2/C(=C(/O)OCCCCCSc3ccccc32)C(C)=N1 (stereo in doubt; 15b)
9 |  |  | < 4.52 | < 4.52 | CSC1=NC(c2cc([N+](=O)[O-])ccc2SC)C2=C(O)OCC2=N1 (stereo not given)
10 | < 4.52 | 6.23 |  |  | CSC1=NC2/C(=C(/O)OCCCCCSc3ccccc32)C(C)=N1 (stereo in doubt; 15b-B)
11 |  |  | 4.59 | 5.54 | CSC1=NC2/C(=C(/O)OCCCCCSc3ccc([N+](=O)[O-])cc32)C(C)=N1 (stereo not given)
12 |  |  | < 4.52 | < 4.52 | CSC1=NC(c2cccc([N+](=O)[O-])c2SC)C2=C(O)OCC2=N1 (stereo not given)
13 |  |  | < 4.52 | 4.76 | CCCCSc1ccccc1C1N=C(SC)NC2=C1C(=O)OC2 (stereo not given)
14 |  |  | < 4.52 | 5.45 | COC(=O)C1=C(C)N=C(SC)N[C@H]1c1ccccc1SC
15 |  |  |  | < 4.52 | COC(=O)C1=C(C)N=C(SC)NC1c1cccc([N+](=O)[O-])c1SC (stereo not given)
16 |  |  | < 4.52 | < 4.52 | CSC1=NC(c2cccc([N+](=O)[O-])c2)C2=C(O)OCC2=N1 (stereo not given)
17 |  |  | 7.44 | < 4.52 | CSC1=NC2/C(=C(/O)OCCCCCSc3c2cccc3[N+](=O)[O-])C(C)=N1 (stereo not given)

Row | Structure (SMILES) | pIC50 (Oryctolagus cuniculus [1]) | pEC50 (Oryctolagus cuniculus [2]) | pIC50 (Oryctolagus cuniculus [1]; Oryctolagus cuniculus, Aorta) | pEC50 (Oryctolagus cuniculus [2]; Oryctolagus cuniculus, Aorta)
18 | COC(=O)C1=C(C)NC(C)=C(C(=O)OC)C1c1ccccc1[N+](=O)[O-] [NIFEDIPINE] |  |  | 7.72 | < 4.52
